A selection: hits, their analogues and other compounds. The true share with any hit is near 2.2%.
FXIa inh = inhibitors of human coagulation factor XIa. inhibition, % at 5 µM. hit rate 0.14% among 220,000. AID 798. purified FXIa, Boc-Glu-Ala-Arg-AMC fluorogenic substrate. P03951;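 active means inhibition of at least 40%; inactive means inhibition below 40%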;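 further: fluorescence of freed AMC excited at 355 nm; 0% = enzyme without compound and 100% = no enzyme blank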
Target sequence (P03951 19-387 limits assumed): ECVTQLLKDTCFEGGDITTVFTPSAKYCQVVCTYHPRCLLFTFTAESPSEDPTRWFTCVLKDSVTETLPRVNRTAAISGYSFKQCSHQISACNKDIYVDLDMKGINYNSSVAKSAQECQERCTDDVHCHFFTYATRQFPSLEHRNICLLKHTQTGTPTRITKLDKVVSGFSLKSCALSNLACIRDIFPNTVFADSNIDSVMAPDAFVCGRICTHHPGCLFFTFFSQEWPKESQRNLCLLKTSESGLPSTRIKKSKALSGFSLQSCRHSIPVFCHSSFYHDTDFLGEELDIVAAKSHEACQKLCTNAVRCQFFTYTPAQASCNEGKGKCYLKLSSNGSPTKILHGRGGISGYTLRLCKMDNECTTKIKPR
Target sequence (P03951 388-625 limits assumed): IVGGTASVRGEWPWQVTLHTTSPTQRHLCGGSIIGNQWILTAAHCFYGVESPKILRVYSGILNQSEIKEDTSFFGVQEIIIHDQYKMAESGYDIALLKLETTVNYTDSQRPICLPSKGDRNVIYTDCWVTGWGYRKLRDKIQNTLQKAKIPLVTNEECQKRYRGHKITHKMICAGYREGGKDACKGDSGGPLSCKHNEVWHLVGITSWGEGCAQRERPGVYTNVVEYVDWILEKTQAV
hK5 inh = kallikrein 5 (human) inhibition. recombinant hK5, fluorogenic AMC substrate cleavage. Q9Y337. hit rate 0.59% among 210,000. inhibition, % at 5 µM. AID 873;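 active means inhibition of 40% or more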;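 further: 0% = enzyme controls without compound and 100% = no-enzyme blanks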
FXIIa inh 1536 = factor XIIa (human) inhibition; purified FXIIa, Boc-QGR-AMC fluorogenic substrate, 2 h; AID 800; hit rate 0.3% among 220,000; P00748; inhibition, % at 5 µM; in the data active means inhibition above about 40%;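 further: 0% = enzyme with no compound and 100% = blank without enzyme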
Thrombin inh = blocks human thrombin protease activity | P00734 | alpha-thrombin, Boc-VPR-AMC fluorogenic substrate cleavage | inhibition, % at 5 µM | hit rate 0.26% among 220,000 | AID 1046;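 active means inhibition at or above 40%; inactive means inhibition below 40%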;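 further: 0% = enzyme with no compound and 100% = wells without enzyme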
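System – human alpha-thrombin · Medium – pH 7.5 Tris (50 mM) with NaCl 150 mM, Tween 20 0.05% · Compound – single-point dosing at 5 µM, 0.2% DMSO · Incubation – enzyme reaction carried out at room temperature · Technique – fluorescence of released AMC, ex 355 nm, em 460 nm · Read-out basis – % inhibition of thrombin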
Wee1 degr inh = blocks degradation of human Wee1 kinase. hit rate 1.2% among 220,000. P30291. AID 1321. reporter increase, % at 5 µM. HeLa Luc-Wee1K328M stability, luciferase luminescence; 100% = proteasome inhibitor MG132 effect;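 active means activation above the mean of all tested compounds plus 3 SD, set per screening run, cut at about 8.8% in these data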;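 further: cells exposed to compound for 20 h before luminescence read; 0% = DMSO alone and 100% = MG132 at 30 µM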
* = called active by the depositor; . = no result shown.

SMILES	FXIa inh	hK5 inh	FXIIa inh 1536	Thrombin inh	Wee1 degr inh
COc1ccccc1C(=O)n1nc(-c2cccnc2)nc1N	-4	61*	85*	.	1
C=CCn1c(SCC(=O)c2[nH]c(C)c(C(=O)OCC)c2C)nc2scc(-c3ccc(OC)c(OC)c3)c2c1=O	8	-18	9	-2	9.4*
CC(OC(=O)c1ccc(S(=O)(=O)NCc2ccco2)cc1)C(=O)Nc1ncc(Cl)cc1Cl (stereo not given)	5	-13	6	0	0
CCOCC(=O)Nc1nc2ccc(C)cc2s1	-4	-26	-4	-5	2
C/C(CC(=O)Nc1ccc(N(C)C)cc1)=N\NC(=O)C(=O)NCc1ccccc1	-2	18	13	3	9.9*
COc1ccc(-c2nnc(NC(=O)c3cccs3)s2)c(OC)c1	-18	27	5	-3	5
O=C(N/N=C/C=C/c1ccccc1)c1ccccn1	1	-5	7	-1	8.9*
CN(NS(=O)(=O)c1ccc(Cl)cc1)c1cnn(C)c(=O)c1Cl	2	0	8	-7	9.9*
COc1ccc(N2CCCn3c2nc2c3c(=O)n(Cc3ccc(C)cc3)c(=O)n2C)c(OC)c1	11	21	54*	18	-3
CCC(CC)C(=O)OCC(=O)Nc1ccc(S(=O)(=O)N2CCOCC2)cc1OC	-6	-14	13	5	-2
CCNC(=O)C(=O)NCc1ccncc1	0	-5	1	.	-2
Cc1cc(NC(=O)COC(=O)C2CCN(S(=O)(=O)c3ccc(Cl)cc3)CC2)no1	4	-13	16	2	-1
CCOC(=O)C1CCCN(CC(=O)Nc2cccc(C(C)=O)c2)C1 (stereo not given)	-5	-2	4	-7	1
O=C(CCC(=O)N1CCN(S(=O)(=O)c2ccc(Cl)cc2)CC1)Nc1ccc2ccccc2c1	8	-18	6	-8	10*
CN(C)S(=O)(=O)N1CCc2ccccc21	10	72*	23	24	-1
Cc1ccc(C)c(NC(=O)CCC(=O)N/N=C/c2ccc3c(c2)OCO3)c1	-4	-2	5	-3	10*
O=C(O)c1cc(Cl)c2c(c1)OCO2	-6	-1	3	-6	2
O=C(O)c1ccccc1Nc1ccccc1C(=O)O	4	-10	19	3	2
Cc1cc(Cl)c(S(=O)(=O)NCc2ccccc2)cc1OCC(N)=O	0	-1	11	1	0
CC(=O)Nc1nc(COc2ccc3ccccc3c2)cs1	7	-11	17	3	7
Cc1cc(C)nc(Oc2ccc(Br)cc2Br)n1	-1	2	4	-11	9.1*
COC(=O)C(C)Sc1nnc(Cc2cc(=O)[nH]c(=O)[nH]2)n1-c1ccc(Cl)cc1 (stereo not given)	8	30	43*	24	4
COc1ccc(S(=O)(=O)NCc2ccc(C(=O)N3CCc4ccccc4C3)cc2)cc1	-8	-17	-1	-12	-3
COC(=O)C1=C(N)Oc2cc(C)n(Cc3cccnc3)c(=O)c2C1c1ccccc1OC (stereo not given)	0	-17	10	-7	-1
CC(C)c1cc(C(=O)N/N=C/c2cccnc2)n[nH]1	-4	-3	8	-4	0
SMILES	FXIa inh	hK5 inh	FXIIa inh 1536	Thrombin inh	Wee1 degr inh
CC1=C(C(=O)Nc2ccc(C)cc2)C(c2ccc(C)o2)C2=C(CC(C)(C)CC2=O)N1 (stereo not given)	23	-10	45*	-5	2
CN(C)S(=O)(=O)c1cccc(NC(=O)COC(=O)c2cccc(S(=O)(=O)N3CCc4ccccc4C3)c2)c1	8	-3	12	-5	11*
COC(=O)c1ccccc1NC(=O)Oc1ccc(C(C)C)cc1	9	52*	13	21	4
Cc1ccc(/C=C/C(=O)c2ccccc2)cc1	6	1	11	1	8.9*
O=C(c1ccc(-c2ccc(Cl)cc2)o1)N1CCN(c2ccc([N+](=O)[O-])cc2Cl)CC1	-6	-17	0	-11	0
Cc1ccccc1OCCn1cc(C(=S)N2CCCC2)c2ccccc21	.	.	.	.	3
CC(=O)c1ccc(Nc2cc(C)nc3c(C)cc(C)cc23)cc1	26	44*	31	11	11*
CC(C)N1CCN(Cc2ccc(Sc3nncn3C)o2)CC1CCO (stereo not given)	-3	-1	7	-7	0
O=C(Nc1nc2ccc(S(=O)(=O)N3CCCC3)cc2s1)C1CCCCC1	-13	-4	-14	-5	11*

High-throughput results (PubChem BioAssay)
